Assays:
[1] = Cytotoxicity against uninfected PHA-stimulated peripheral blood mononuclear (PBM) cells; format: cell-based; details: Homo sapiens
Method in brief: (§1)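 Uninfected cells were cultured with or without drug: PHA-stimulated human PBM cells for 6 days, Vero cells for 3 days, CEM cells for 6 days. Cells were then counted with trypan blue. Compounds came from 40 mM DMSO stocks diluted in medium (final DMSO below 0.25%). IC50 was derived from a median effect plot.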

[2] = system: Human immunodeficiency virus 1; assay: Effective concentration against HIV-1 strain LAV in human peripheral blood mononuclear (PBM) cells.; format: functional, organism-based
Method in brief: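 Mitogen-stimulated human PBM cells infected with HIV-1 LAV at MOI 0.1 (set by limiting dilution in PBM cells). Compounds were added about 45 min after infection, diluted in medium from 40 mM DMSO stocks (final DMSO below 0.25%). Read-out was supernatant reverse transcriptase (RT) level. EC50 was taken from a median effect plot of dose-effect data.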

Vero = assay: Cytotoxic effect against vero cells.; format: cell-based; details: Chlorocebus sabaeus; method in brief: as §1
CCRF-CEM [3] = assay: Cytotoxicity against uninfected PHA-stimulated CEM cells; format: cell-based; details: Homo sapiens; method in brief: as §1
CCRF-CEM [4] = assay: Effective concentration for inhibition of virus production in human CEM cells; format: functional, cell-based

EC50 [2] | EC50 (CCRF-CEM [4]) | SMILES | IC50 [1] | IC50 (Vero) | IC50 (CCRF-CEM [3])
17.5 µM |  | Nc1nc(O)c2ncn([C@@H]3CO[C@H](CO)O3)c2n1 | > 100 µM | > 100 µM | 
102 µM |  | Nc1nc(O)c2ncn([C@H]3CO[C@H](CO)O3)c2n1 | > 100 µM | > 100 µM | 
1.27 µM |  | Nc1nc(Cl)nc2c1ncn2[C@H]1CO[C@H](CO)O1 |  |  | 
0.014 µM |  | Nc1nc(N)c2ncn([C@@H]3CO[C@H](CO)O3)c2n1 |  |  | 
34.7 µM |  | Nc1nc(Cl)nc2c1ncn2[C@@H]1CO[C@H](CO)O1 |  |  | 
42.1 µM |  | Nc1nc(N)c2ncn([C@H]3CO[C@H](CO)O3)c2n1 |  |  | 

The next lines start with the molecule.

SMILES | EC50 [2] | EC50 (CCRF-CEM [4]) | IC50 [1] | IC50 (Vero) | IC50 (CCRF-CEM [3])
Nc1ccn([C@H]2CO[C@@H](CO)O2)c(=O)n1 | 0.016 µM | 0.009 µM | 62 µM |  | 12.8 µM
Nc1ccn([C@@H]2CO[C@H](CO)O2)c(=O)n1 [TROXACITABINE] | 0.002 µM |  | > 10 µM | 0.1 µM | 
Cc1cn([C@H]2C[C@H](N=[N+]=[N-])[C@@H](CO)O2)c(=O)[nH]c1=O [ZIDOVUDINE] |  |  | > 100 µM |  | 
Nc1ccn([C@H]2CO[C@H](CO)O2)c(=O)n1 | 1.3 µM |  | > 10 µM | 16.8 µM | 

— ChEMBL document CHEMBL1126602, “L-beta-(2S,4S)- and L-alpha-(2S,4R)-dioxolanyl nucleosides as potential anti-HIV agents: asymmetric synthesis and structure-activity relationships” (J Med Chem, 1993)
